Test results published in ChEMBL document CHEMBL4325838, “Norbornane-based cationic antimicrobial peptidomimetics targeting the bacterial membrane” (Eur J Med Chem, 2018).
Values after ≈ are worked out from the molar mass of the structure shown.

Columns and labels:
[1] = system: Candida albicans; test: Antifungal activity against Candida albicans ATCC 90028 after 18 to 20 hrs by broth microdilution assay; format: functional
[2] = system: Cryptococcus neoformans; test: Antifungal activity against Cryptococcus neoformans H99 ATCC 208821 after 18 to 20 hrs by broth microdilution assay; format: functional; conditions: var. grubii H99 ATCC 208821
[3] = Cytotoxicity against HEK293 cells after 24 hrs by resazurin dye-based fluorescence analysis; format: cell-based; conditions: human
In short: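 HEK293 cells were seeded at 3000/well in DMEM with 10% FBS and attached for 24 h at 37 °C, 5% CO₂. A compound concentration series was applied for 24 h. Resazurin was added at 10 µM for 2 h and fluorescence read at ex/em 560/590. Results are average percentage of control ± SD of duplicate wells.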

[4] = system: Acinetobacter baumannii; test: Antibacterial activity against Acinetobacter baumannii ATCC 19606 after 18 to 20 hrs by broth microdilution assay; format: functional; conditions: ATCC 19606 = CIP 70.34 = JCM 6841
In short: (§1)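 Bacteria grown overnight at 37 °C with shaking in nutrient broth or Mueller-Hinton broth (MHB). Cultures were diluted 50-fold in MHB and grown 1.5–3 h to mid-log phase, then set at 5×10^5 CFU/mL final. Compounds were 2-fold serially diluted, final 32 to 0.015 µg/mL, 1% DMSO. […] Two independent experiments of n = 2 (n = 4).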

[5] = system: Pseudomonas aeruginosa; test: Antibacterial activity against Pseudomonas aeruginosa ATCC 27853 after 18 to 20 hrs by broth microdilution assay; format: functional; in short: as §1
[6] = system: Klebsiella pneumoniae; test: Antibacterial activity against multidrug-resistant Klebsiella pneumoniae ATCC 700603 after 18 to 20 hrs by broth microdilution assay; format: functional
In short: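 Strains were grown overnight at 37 °C with shaking in nutrient broth or MHB, diluted 50-fold in MHB and grown 1.5–3 h to mid-log. Compounds were 2-fold serially diluted in MHB at 32 to 0.015 µg/mL final (1% DMSO) with 5×10^5 CFU/mL. […] Two independent experiments of n = 2 (n = 4).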

[7] = system: Escherichia coli; test: Antibacterial activity against Escherichia coli ATCC 25922 after 18 to 20 hrs by broth microdilution assay; format: functional; in short: as §1
[8] = system: Staphylococcus aureus; test: Antibacterial activity against glycopeptide-intermediate resistant Staphylococcus aureus NARSA NRS17 after 18 to 20 hrs by broth microdilution assay
[9] = system: Staphylococcus aureus; test: Antibacterial activity against glycopeptide-intermediate/methicillin-resistant Staphylococcus aureus NARSA NRS1 after 18 to 20 hrs by broth microdilution assay
[10] = system: Staphylococcus aureus; test: Antibacterial activity against vancomycin-resistant Staphylococcus aureus NARSA VRS10 after 18 to 20 hrs by broth microdilution assay
[11] = system: Staphylococcus aureus; test: microbe, parasite or virus in culture; conditions: ATCC 43300
[12] = system: Streptococcus pneumoniae; test: microbe, parasite or virus in culture; conditions: ATCC 700677
[13] = system: Staphylococcus aureus; test: Antibacterial activity against methicillin-resistant Staphylococcus aureus ATCC 43300 after 20 hrs by micro-broth dilution assay; format: functional; conditions: ATCC 43300, 20 h
[14] = Drug localization in methicillin-resistant Staphylococcus aureus subsp. aureus Rosenbach ATCC 43300 at 10 ug/ml after 20 mins by confocal microscopic analysis; format: ADME
In short: (§2)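 MRSA ATCC 43300 was grown overnight in LB broth at 37 °C with gentle shaking, then incubated 20 min at 37 °C with 10 µg/mL fluorescent compound in LB. Cells were fixed in 4% paraformaldehyde for 20 min, wet-mounted on slides and imaged by confocal microscopy.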

[15] = Drug localization in […] Escherichia coli ATCC 25922 at 10 ug/ml after 20 mins by confocal microscopic analysis; format: ADME
In short: (§3)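 E. coli ATCC 25922 was grown overnight in LB broth at 37 °C with gentle shaking. Cells were exposed to 10 µg/mL fluorescent compound in LB for 20 min at 37 °C. Localisation was imaged by confocal microscopy, including 3D rendering.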

[16] = system: Acinetobacter baumannii; test: Antibacterial activity against Acinetobacter baumannii ATCC 19606 assessed as zone of inhibition at 50 ug/disc after 20 hrs by disk diffusion assay; format: functional; conditions: ATCC 19606 = CIP 70.34 = JCM 6841, 20 h, read-out: IZ
In short: (§4)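 Disks loaded with 50 µg compound. Isolate suspensions were adjusted to 0.5 McFarland in 0.9% NaCl and swabbed onto nutrient agar plates, with zones of inhibition measured. Controls: 10 µg colistin sulphate disk, 10 µL DMSO, and a plate swabbed with saline from the dispenser.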

[17] = system: Pseudomonas aeruginosa; test: Antibacterial activity against Pseudomonas aeruginosa ATCC 27853 assessed as zone of inhibition at 50 ug/disc after 20 hrs by disk diffusion assay; format: functional; conditions: ATCC 27853, 20 h, read-out: IZ; in short: as §4
[18] = system: Klebsiella pneumoniae; test: Antibacterial activity against Klebsiella pneumoniae ATCC 13883 assessed as zone of inhibition at 50 ug/disc after 20 hrs by disk diffusion assay; format: functional; conditions: ATCC 13883, 20 h, read-out: IZ; in short: as §4
[19] = system: Staphylococcus aureus; test: Antibacterial activity against methicillin-resistant Staphylococcus aureus ATCC 43300 assessed as zone of inhibition at 50 ug/disc after 20 hrs by disk diffusion assay; format: functional; conditions: ATCC 43300, 20 h, read-out: IZ
In short: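 Disk diffusion, 50 µg compound per disk. Bacterial suspensions were adjusted to 0.5 McFarland in 0.9% NaCl and swabbed onto nutrient agar plates. Controls were a 10 µg colistin sulphate disk, 10 µL DMSO, and a plate swabbed with saline from the dispenser.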

[20] = system: Enterococcus faecium; test: Antibacterial activity against Enterococcus faecium ATCC 700221 assessed as zone of inhibition at 50 ug/disc after 20 hrs by disk diffusion assay; format: functional; conditions: ATCC 700221, 20 h, read-out: IZ; in short: as §4
[21] = Drug localization in peripheral region of methicillin-resistant Staphylococcus aureus subsp. aureus Rosenbach ATCC 43300 at 10 ug/ml after 20 mins by confocal microscopic analysis; format: ADME; in short: as §2
[22] = Drug localization in peripheral region of […] Escherichia coli ATCC 25922 at 10 ug/ml after 20 mins by confocal microscopic analysis; format: ADME; in short: as §3
[23] = system: Escherichia coli; test: Antibacterial activity against Escherichia coli ATCC 25922 after 20 hrs by micro-broth dilution assay; format: functional; conditions: ATCC 25922, 20 h
[24] = system: Pseudomonas aeruginosa; test: Antibacterial activity against Pseudomonas aeruginosa ATCC 27853 after 20 hrs by micro-broth dilution assay; format: functional; conditions: ATCC 27853, 20 h

## OC(Cn1cncn1)(Cn1cncn1)c1ccc(F)cc1F [FLUCONAZOLE]
[1]
  MIC: 1 µg/mL (≈ 3.27 µM)
[2]
  MIC: 8 µg/mL (≈ 26.1 µM)

## CC/C(=C(\c1ccccc1)c1ccc(OCCN(C)C)cc1)c1ccccc1 [TAMOXIFEN]
[3]
  CC50 at 24 h: 13 µg/mL (≈ 35 µM)

## CCCCCCCCCCCCCCCC1O[C@@H]2[C@@H]3C[C@H]([C@@H]2O1)[C@@H](C(=O)NCCNC(=N)NCc1ccccc1)[C@@H]3C(=O)NCCNC(=N)NCc1ccccc1.Cl.Cl (some centres undefined)
[4]
  MIC: > 128 µg/mL
[5]
  MIC: > 128 µg/mL
[6]
  MIC: > 128 µg/mL
[7]
  MIC: > 128 µg/mL
[8]
  MIC: 0.25 µg/mL
[9]
  MIC: 0.5 µg/mL
[10]
  MIC: 0.5 µg/mL
[3]
  CC50 at 24 h: 7.8 µg/mL
[11]
  MIC: 0.25 µg/mL
[12]
  MIC: 1 µg/mL

## CCCCCCCC1O[C@@H]2[C@@H]3C[C@H]([C@@H]2O1)[C@@H](C(=O)NCCNC(=O)c1ccc(C(=O)NC(=N)N)[nH]1)[C@@H]3C(=O)NCCNC(=O)c1ccc(C(=O)NC(=N)N)[nH]1.Cl.Cl (some centres undefined)
[4]
  MIC: > 128 µg/mL
[5]
  MIC: > 128 µg/mL
[6]
  MIC: > 128 µg/mL
[7]
  MIC: > 128 µg/mL
[8]
  MIC: > 128 µg/mL
[9]
  MIC: > 128 µg/mL
[10]
  MIC: 128 µg/mL
[3]
  CC50 at 24 h: > 100 µg/mL
[11]
  MIC: > 128 µg/mL
[12]
  MIC: > 128 µg/mL

## CCCCCCCCCCCCCCCC1O[C@@H]2[C@@H]3C[C@H]([C@@H]2O1)[C@@H](C(=O)NCCNC(=N)N)[C@@H]3C(=O)NCCNC(=N)N.Cl.Cl (some centres undefined)
[13]
  MIC: 1 µg/mL

## CCCN1C(=O)c2cccc3c(N)ccc(c23)C1=O
[14]
  Drug uptake: Active
[15]
  Drug uptake: Active

## CCCCCCCC1O[C@@H]2[C@@H]3C[C@H]([C@@H]2O1)[C@@H](C(=O)NCCNC(=N)NCc1ccccc1)[C@@H]3C(=O)NCCNC(=N)NCc1ccccc1.Cl.Cl (some centres undefined)
[4]
  MIC: > 32 µg/mL
[5]
  MIC: 32 µg/mL
[6]
  MIC: > 32 µg/mL
[7]
  MIC: 8 µg/mL
[8]
  MIC: 1 µg/mL
[9]
  MIC: 2 µg/mL
[10]
  MIC: 1 µg/mL
[1]
  MIC: 128 µg/mL
[2]
  MIC: 2 µg/mL
[16]
  zone of inhibition at 50 µg/disc: 10 mm
[17]
  zone of inhibition at 50 µg/disc: 13 mm
[18]
  zone of inhibition at 50 µg/disc: 15 mm
[19]
  zone of inhibition at 50 µg/disc: 17 mm
[20]
  zone of inhibition at 50 µg/disc: 18 mm
[3]
  CC50 at 24 h: > 50 µg/mL
[11]
  MIC: 2 µg/mL
[12]
  MIC: 2 µg/mL

## CCCNc1ccc([N+](=O)[O-])c2nonc12
[15]
  Drug uptake: Active
[21]
  Drug uptake: Active

## Cl.Cl.N=C(N)NCCNC(=O)[C@@H]1[C@@H]2C[C@@H]([C@H]3OC(CCCCCCCCCCCNc4ccc([N+](=O)[O-])c5nonc45)O[C@@H]23)[C@H]1C(=O)NCCNC(=N)N (some centres undefined)
[4]
  MIC: 32 µg/mL
[5]
  MIC: 32 µg/mL
[6]
  MIC: > 32 µg/mL
[7]
  MIC: 8 µg/mL
[8]
  MIC: 1 µg/mL
[9]
  MIC: 4 µg/mL
[10]
  MIC: 0.5 µg/mL
[1]
  MIC: 16 µg/mL
[2]
  MIC: 4 µg/mL
[17]
  zone of inhibition at 50 µg/disc: 9 mm
[18]
  zone of inhibition at 50 µg/disc: 8.5 mm
[19]
  zone of inhibition at 50 µg/disc: 9 mm
[3]
  CC50 at 24 h: > 50 µg/mL
[14]
  Drug uptake: Active
[15]
  Drug uptake: Active
[21]
  Drug uptake: Active
[22]
  Drug uptake: Active
[11]
  MIC: 1 µg/mL
[12]
  MIC: 1 µg/mL

## Cl.Cl.Cl.N=C(N)NCCNC(=O)[C@@H]1[C@@H]2C[C@@H]([C@H]3OC(CCCCCCCCCCCN)O[C@@H]23)[C@H]1C(=O)NCCNC(=N)N (some centres undefined)
[4]
  MIC: > 32 µg/mL
[5]
  MIC: > 32 µg/mL
[6]
  MIC: > 32 µg/mL
[7]
  MIC: > 32 µg/mL
[8]
  MIC: 16 µg/mL
[9]
  MIC: 8 µg/mL
[10]
  MIC: 8 µg/mL
[16]
  zone of inhibition at 50 µg/disc: 12 mm
[17]
  zone of inhibition at 50 µg/disc: 12 mm
[18]
  zone of inhibition at 50 µg/disc: 14.5 mm
[19]
  zone of inhibition at 50 µg/disc: 14 mm
[3]
  CC50 at 24 h: > 50 µg/mL
[11]
  MIC: 16 µg/mL
[12]
  MIC: 8 µg/mL

## Cl.Cl.N=C(N)NCCNC(=O)[C@@H]1[C@@H]2C[C@@H]([C@@H](OCc3ccc(C(F)(F)F)cc3)[C@H]2OCc2ccc(C(F)(F)F)cc2)[C@H]1C(=O)NCCNC(=N)N
[13]
  MIC: 8 µg/mL
[23]
  MIC: 8 µg/mL
[24]
  MIC: 8 µg/mL

## CN[C@H](CC(C)C)C(=O)N[C@H]1C(=O)N[C@@H](CC(N)=O)C(=O)N[C@H]2C(=O)N[C@H]3C(=O)N[C@H](C(=O)N[C@H](C(=O)O)c4cc(O)cc(O)c4-c4cc3ccc4O)[C@H](O)c3ccc(c(Cl)c3)Oc3cc2cc(c3O[C@@H]2O[C@H](CO)[C@@H](O)[C@H](O)[C@H]2O[C@H]2C[C@](C)(N)[C@H](O)[C@H](C)O2)Oc2ccc(cc2Cl)[C@H]1O [VANCOMYCIN]
[10]
  MIC: > 64 µg/mL
[12]
  MIC: 1 µg/mL (≈ 0.69 µM)

## CCCNc1ccc2c3c(cccc13)C(=O)N(CCCCCCCCCCCC1O[C@@H]3[C@@H]4C[C@H]([C@@H]3O1)[C@@H](C(=O)NCCNC(=N)N)[C@@H]4C(=O)NCCNC(=N)N)C2=O.Cl.Cl (some centres undefined)
[4]
  MIC: > 32 µg/mL
[5]
  MIC: > 32 µg/mL
[6]
  MIC: > 32 µg/mL
[7]
  MIC: > 32 µg/mL
[8]
  MIC: 4 µg/mL
[9]
  MIC: 4 µg/mL
[10]
  MIC: 2 µg/mL
[1]
  MIC: 128 µg/mL
[2]
  MIC: 0.25 µg/mL
[3]
  CC50 at 24 h: > 50 µg/mL
[14]
  Drug uptake: Active
[15]
  Drug uptake: Active
[21]
  Drug uptake: Active
[22]
  Drug uptake: Active
[11]
  MIC: 1 µg/mL
[12]
  MIC: 1 µg/mL
